Results on three compounds are retold here after ChEMBL document CHEMBL1122782, “Bulky amine analogues of ketoprofen: potent antiinflammatory agents” (J Med Chem, 1984).

Molecules are shown by their SMILES.

In experiment [1] the test system is Rattus norvegicus. Put plainly: Ulcerogenicity was measured in intestine during the 3 week adjuvant arthritis test, no of animals with ulcers out of 8 animals tested at 0.08 mM/kg (29.1 mg) was reported. In kind it is functional. The procedure, abridged: (§1)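 In the 21-day adjuvant arthritis model, male Sprague-Dawley rats (200–230 g) received an M. butyricum mineral-oil suspension into one hind paw. They were dosed daily by gavage from the day of injection. At the end of the study the rats were killed, and the small intestines were examined for ulcers. Results are given as the number of ulcerated animals over the number tested.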

Experiment [2] relates to Rattus norvegicus. Put plainly: Antiinflammatory efficacy is measured by the percent inhibition of paw volume during the 3 week adjuvant arthritis test at 0.02 mM/kg (7.28 mg). In kind it is functional. The procedure, abridged:
(§2)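 Male Sprague-Dawley rats (200–230 g) were used in groups of eight. Each received 0.1 mL of 0.6% M. butyricum in heavy mineral oil into the plantar tissue of one hind paw. Daily oral gavage in 1% gum tragacanth or corn oil-water emulsion began on the injection day and ran 21 days. Total hind paw volume was measured by mercury displacement, and inhibition was taken versus vehicle-treated adjuvant controls.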

Experiment [3] deals with prostaglandin synthetase (Bos taurus). Put plainly: Inhibitory concentration against prostaglandin synthetase from bull seminal vesicles.
Experiment [4] concerns Rattus norvegicus. Put plainly: Antiinflammatory efficacy is measured by the percent inhibition of paw volume during the 3 week adjuvant arthritis test at 0.005 mM/kg (1.82 mg). In kind it is functional. The procedure, abridged: as §2
In experiment [5] the test system is Rattus norvegicus. Put plainly: Ulcerogenicity was measured in stomach during the 3 week adjuvant arthritis test, no of animals with ulcers out of 7 animals tested at 0.32 mM/kg (116.4 mg) was reported. In kind it is functional. The procedure, abridged: (§3)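 Male Sprague-Dawley rats (200–230 g) were injected in the plantar tissue of one hind paw with 0.1 mL of 0.6% M. butyricum suspension in heavy mineral oil. Daily oral gavage began on the day of adjuvant injection and ran for the 21 days, with drug suspended in 1% gum tragacanth or a corn oil-water emulsion. At the end the rats were sacrificed and the small intestine and stomach were examined for ulcers. Results are given as animals with ulcers/animals tested.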

In experiment [6] the test system is Rattus norvegicus. Put plainly: The mean increase in paw volume was compared between drug treated groups and placebo to calculate the percent inhibition in rats at 0.02 mmol/kg by carrageenan Edema Assay; 30-39. In kind it is functional.
For experiment [7], the system named is Rattus norvegicus. Put plainly: Antiinflammatory efficacy is measured by the weight gain in rats during the 3 week adjuvant arthritis test at 0.005 mM/kg (1.82 mg). In kind it is functional. The procedure, abridged: (§4)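 Rats were adjuvant-injected (M. butyricum in mineral oil, one hind paw) or given a mineral-oil placebo. They were dosed by gavage daily for 21 days from the injection day, with vehicle only for both control groups, then weighed at the end. Weight gain % = (treated − adjuvant control)/(negative control − adjuvant control) × 100.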

Experiment [8] concerns Rattus norvegicus. Put plainly: Ulcerogenicity was measured in intestine during the 3 week adjuvant arthritis test.(animals with ulcers/animals in test) at 0.16 mM/kg (58.2 mg); 4/8. In kind it is functional. A digest of the protocol:
as §3

For experiment [9], the system named is Rattus norvegicus. Put plainly: Antiinflammatory efficacy is measured by the weight gain in rats during the 3 week adjuvant arthritis test at 0.32 mM/kg (116.4 mg). In kind it is functional. The procedure, abridged:
(§5)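 Male Sprague-Dawley rats (200–230 g), eight per group, received 0.1 mL of 0.6% M. butyricum in heavy mineral oil (negative controls: mineral oil) into one hind-paw plantar tissue. Daily gavage in 1% gum tragacanth or corn oil-water emulsion began on the injection day, for 21 days. Weight gain is expressed as (treated − adjuvant control)/(negative control − adjuvant control) × 100.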

The test system of experiment [10] is Rattus norvegicus. Put plainly: Antiinflammatory efficacy is measured by the weight gain in rats during the 3 week adjuvant arthritis test at 0.16 mM/kg (58.2 mg). In kind it is functional. The procedure, abridged:
as §4

For experiment [11], the system named is Rattus norvegicus. Put plainly: Antiinflammatory efficacy is measured by the percent inhibition of paw volume during the 3 week adjuvant arthritis test at 0.08 mM/kg (29.1 mg). In kind it is functional. A digest of the protocol: as §2
Experiment [12] relates to Rattus norvegicus. Put plainly: The percent inhibition was calculated from the average differences in hind paw volume between the adjuvant injected controls and the adjuvant-injected medicated rats at 0.08 mmol/kg; 60-69. In kind it is functional.
Experiment [13] relates to Rattus norvegicus. Put plainly: Antiinflammatory efficacy is measured by the weight gain in rats during the 3 week adjuvant arthritis test at 0.08 mM/kg (29.1 mg). In kind it is functional. A digest of the protocol:
as §4

The species entered for experiment [14] is Mus musculus. Put plainly: Effective Dose 50 is the amount of material required to elicit analgesic effect in 50% of an animal population.
For experiment [15], the species on record is Rattus norvegicus. Put plainly: Effective Dose 50 is the amount of material required to elicit inflammatory effect in 50% of an animal population. In kind it is functional. The procedure, abridged:
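In the 21-day adjuvant arthritis test in male Sprague-Dawley rats, daily gavage started on the day of M. butyricum injection. At the end, total hind paw volume was measured by mercury displacement. ED50 is the dose giving 50% inhibition of total hind paw volume change.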

For experiment [16], the system named is Rattus norvegicus. Put plainly: Antiinflammatory efficacy is measured by the weight gain in rats during the 3 week adjuvant arthritis test at 0.02 mM/kg (7.28 mg). In kind it is functional. The procedure, abridged:
as §4

Experiment [17] deals with Rattus norvegicus. Put plainly: Ulcerogenicity was measured in stomach during the 3 week adjuvant arthritis test, no of animals with ulcers out of 8 animals tested at 0.08 mM/kg (29.1 mg) was reported. In kind it is functional. A digest of the protocol: as §3
Experiment [18] has as its system Rattus norvegicus. Put plainly: Ulcerogenicity was measured in stomach during the 3 week adjuvant arthritis test, no of animals with ulcers out of 8 animals tested at 0.16 mM/kg (58.2 mg) was reported. In kind it is functional. The procedure, abridged: as §3
For experiment [19], the system named is Rattus norvegicus. Put plainly: Ulcerogenicity was measured in intestine during the 3 week adjuvant arthritis test, no of animals with ulcers out of 7 animals tested at 0.32 mM/kg (116.4 mg) was reported. In kind it is functional. A digest of the protocol:
as §1

Experiment [20] relates to Rattus norvegicus. Put plainly: Antiinflammatory efficacy is measured by the weight gain in rats during the 3 week adjuvant arthritis test at 0.55 mM/kg (113 mg). In kind it is functional. The procedure, abridged:
as §5

For experiment [21], the species on record is Rattus norvegicus. Put plainly: Compound was evaluated for highest non-ulcerogenic dose (less than 50% ulcer incidence). In kind it is functional. The settings on record: read-out: ED50. The procedure, abridged: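 Taken from the 21-day adjuvant arthritis test in male Sprague-Dawley rats dosed orally each day from the day of adjuvant injection. Small intestines and stomachs were examined for ulceration at the end. The value is the highest dose giving less than 50% ulcer incidence.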

The subject of experiment [22] is Rattus norvegicus. Put plainly: Antiinflammatory efficacy is measured by the weight gain in rats during the 3 week adjuvant arthritis test at 0.278 mM/kg (57.2 mg). In kind it is functional. The procedure, abridged:
as §5

The test system of experiment [23] is Rattus norvegicus. Put plainly: The mean increase in paw volume was compared between drug treated groups and placebo to calculate the percent inhibition in rats at 0.08 mmol/kg by carrageenan Edema Assay; 50-59. In kind it is functional.

`CC(CN1CCOCC1)c1cccc(C(=O)c2ccccc2)c1.Cl` (stereo not drawn): the Ulcerogenic index in [1] is reported as 5; in experiment [5], 1; in [8], 4; in [17], 0; in experiment [18] it was 2; in experiment [19], 7. Besides, the Inhibition is reported as 72% in experiment [2]; 49% in [4]; 30% in experiment [6]; 89% in experiment [11]; 60% in experiment [12]. In [3], this compound had an IC50 of 10 µM. The Weight gain is reported as 2% in experiment [7]; 46% in [9]; 70% in experiment [10]; 43% in [13]; 10% in experiment [16]. Besides, the ED50 is 8.4 mg/kg in [14] and 5 µmol/kg in [15].
For `CC(C)Cc1ccc(C(C)C(=O)O)cc1` (stereo not drawn) [IBUPROFEN], the Weight gain in experiment [20] came out at 18%; in experiment [22] it was 1%. Besides, the highest non-ulcerogenic dose in [21] was determined as 210 µmol/kg.
`CC(CN1C(C)CCCC1C)c1cccc(C(=O)c2ccccc2)c1` (stereo not drawn): the inhibition in vivo at 80 µmol/kg in [23] is 50%.

What is called Inhibition is the change of the read-out against control, counted positive when it falls. One may read the IC50 as the concentration needed to halve the response being measured. A low value points to higher potency. What is called ED50 is the dose that gives a 50% effect, or the effect in half of the subjects. A higher ED50 goes with weaker potency. One may read the inhibition in vivo as the change of the read-out against control, counted positive when it falls.
